According to ChEMBL document CHEMBL1154138, “Antioxidant C-glucosylxanthones from the leaves of Arrabidaea patellifera” (J Nat Prod, 2008):

Assays:
Plasmodium falciparum = test: Antiplasmodial activity against chloroquine-sensitive Plasmodium falciparum 3D7 by [3H]hypoxanthine incorporation assay; format: functional, organism-based
[1] = system: Radical scavenging activity; test: Antioxidant activity assessed as ratio of drug concentration to DPPH concentration causing 50% DPPH radical scavenging activity […]; format: functional
[2] = Antioxidant activity assessed as protection against peroxyl radical-induced alkaline phosphatase oxidation by fluorimetric assay; format: functional
Summary of the method: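 Microplate assay on pure compounds measuring protection of alkaline phosphatase (ALP) against peroxyl radical-induced loss of activity. EC50 is the antioxidant concentration that protects ALP to 50% from this loss, reported as pEC50.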

Compound | IC50 (Plasmodium falciparum) | Ratio [1] | EC50 [2]
O=C(O[C@@H]1[C@@H](O)[C@H](c2c(O)cc3oc4cc(O)c(O)cc4c(=O)c3c2O)O[C@H](CO)[C@H]1O)c1ccc(O)cc1 | 26500 nM | 0.11 | 980 nM
O=C(/C=C/c1ccccc1)O[C@@H]1[C@@H](O)[C@H](c2c(O)cc3oc4cc(O)c(O)cc4c(=O)c3c2O)O[C@H](CO)[C@H]1O |  | 0.16 | 980 nM
O=C(/C=C/c1ccc(O)cc1)O[C@@H]1[C@@H](O)[C@H](c2c(O)cc3oc4cc(O)c(O)cc4c(=O)c3c2O)O[C@H](CO)[C@H]1O | 18100 nM | 0.16 | 830 nM
O=C(/C=C/c1ccc(O)cc1)OC[C@H]1O[C@@H](c2c(O)cc3oc4cc(O)c(O)cc4c(=O)c3c2O)[C@H](O)[C@@H](O)[C@@H]1O | > 38200 nM | 0.23 | 1480 nM
O=c1c2cc(O)c(O)cc2oc2cc(O)c([C@@H]3O[C@H](CO)[C@@H](O)[C@H](O)[C@H]3O)c(O)c12 [MANGIFERIN] | 23800 nM | 0.12 | 1260 nM
O=C(/C=C/c1ccc(O)c(O)c1)O[C@@H]1[C@@H](O)[C@H](c2c(O)cc3oc4cc(O)c(O)cc4c(=O)c3c2O)O[C@H](CO)[C@H]1O |  | 0.1 | 1180 nM
O=c1c(O)c(-c2ccc(O)c(O)c2)oc2cc(O)cc(O)c12 [QUERCETIN] |  | 0.092 | 1000 nM
